For data set [1], the system named is Mus musculus. The data set can be described thus: Neurotoxicity determined by rotarod test after intraperitoneal administration at a concentration of 300 mg/kg after 4 hours; Inactive. The arrangement: dose 300 mg/kg. It counts as functional, organism-based. On the technique in general: Falling from the rotarod earlier than controls is read as motor impairment.

For data set [2], the system named is Mus musculus. In words: Anticonvulsant activity in mice through seizures induced by subcutaneous pentylenetetrazole (scPTZ) tests after ip administration at a concentration of 300 mg/kg after 4 hours; active. The data set is classed as functional, organism-based. Further details: dose 300 mg/kg.
Data set [3] concerns Mus musculus. In words: Anticonvulsant activity in mice through seizures induced by maximal electroshock (MES) tests after ip administration at a concentration of 100 mg/kg after 30 min; active. It counts as functional, organism-based. Further details: dose 100 mg/kg. Background: Protection in the maximal electroshock model is a classic sign of anticonvulsant action.
Data set [4] deals with Mus musculus. In words: Anticonvulsant activity in mice through seizures induced by maximal electroshock (MES) tests after ip administration at a concentration of 300 mg/kg after 4 hours; Inactive. It counts as functional, organism-based. Further details: dose 300 mg/kg.
The subject of data set [5] is Mus musculus. In words: Anticonvulsant activity in mice through seizures induced by sc pentylenetetrazole (intraperitoneal administration at a concentration of 300 mg/kg after 30 min; active. The data set is classed as functional, organism-based. The arrangement: dose 300 mg/kg.
The test system of data set [6] is Mus musculus. In words: Neurotoxicity by rotarod test after intraperitoneal administration at a concentration of 300 mg/kg after 30 minutes; Inactive. It counts as functional, organism-based. Further details: dose 300 mg/kg.
The species entered for data set [7] is Mus musculus. The data set can be described thus: Current response was measured from -60 mV depolarizing voltage steps at 100 uM concentration on 3 N1E-115 neuroblastoma cells. It counts as functional. The gist of the method:
(§1)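 Differentiated N1E-115 cells (3-5 days in 2.5% FCS, 2% DMSO), whole-cell clamped at -70 mV at room temperature. Bath had Cd2+ and TEA to block Ca2+ and K+ channels. Na+ currents evoked by steps from -80 to +60 mV after 90 ms prepulses to -90 or -60 mV, measured 1-2 min into compound exposure; reported as % of control.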

For data set [8], the species on record is Mus musculus. The data set can be described thus: Current response was measured from -90 mV depolarizing voltage steps at 100 uM concentration on 5 N1E-115 neuroblastoma cells. It counts as functional. In outline: as §1
Data set [9] is filed under the species Mus musculus. The data set can be described thus: Current response was measured on 1 uM GABA at 10 uM concentration on 5 isolated mouse cortical neurons. It counts as functional.
The species entered for data set [10] is Mus musculus. In words: Current response was measured on 1 uM GABA at 100 uM concentration on 10 isolated mouse cortical neurons. The data set is classed as functional.
Data set [11] is filed under the species Mus musculus. The data set can be described thus: Current response was measured on 1 uM GABA at 30 uM concentration on 6 isolated mouse cortical neurons. The data set is classed as functional.
The species named for data set [12] is Mus musculus. In words: Current response was measured on 100 uM kainate at 100 uM concentration on 7 isolated mouse cortical neurons. It counts as functional. In outline:
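Cultured mouse fetal cortical neurons, whole-cell clamped at -60 mV and 23 °C. Bath had 1 µM glycine, 10 µM picrotoxin, strychnine and tetrodotoxin. Currents evoked by 100 µM kainate pulses with and without 100 µM compound via rapid perfusion; expressed as % of control, mean ± SEM, Student's t-test.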

In data set [13] the test system is Rattus norvegicus. The data set can be described thus: Anticonvulsant activity was measured in rats through seizures induced by maximal electroshock (MES) tests by oral administration of drug after 4 hours. The data set is classed as functional. In outline: (§2)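 Rats given a single oral dose of 30 or 50 mg/kg, depending on compound; MES protection scored at 15, 30, 60, 120 and 240 min. Activity graded by fraction of animals protected (0-25%, 25-50%, 50-75%, 75-100%); neurotoxicity monitored at the same time points.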

The test system of data set [14] is Rattus norvegicus. In words: Anticonvulsant activity was measured in rats through seizures induced by maximal electroshock (MES) tests by oral administration of drug after 2 hours. It counts as functional. In outline:
as §2

The subject of data set [15] is Rattus norvegicus. In words: Anticonvulsant activity was measured in rats through seizures induced by maximal electroshock (MES) tests by oral administration of drug after 30 minutes. The data set is classed as functional. In outline: as §2
The test system of data set [16] is Rattus norvegicus. In words: Anticonvulsant activity was measured in rats through seizures induced by maximal electroshock (MES) tests by oral administration of drug after 1 hour. It counts as functional. In outline:
as §2

Data set [17] has as its system Rattus norvegicus. The data set can be described thus: Effective dose required to assure anticonvulsant protection in 50% of rats dosed orally by MES test. As to conditions: po. It counts as functional. The gist of the method: (§3)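 Rats dosed orally; ED50 is the dose giving anticonvulsant protection in 50% of animals in the MES or scPtz test. TD50 is the minimal neurotoxic dose in 50% of animals. Time to peak effect was also determined.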

The subject of data set [18] is Rattus norvegicus. In words: Effective dose required to assure anticonvulsant protection in 50% of rats dosed orally by scPTZ test. The data set is classed as functional. Conditions: po. In outline:
as §3

For data set [19], the system named is Rattus norvegicus. In words: Toxicity screening in rats dosed orally with the compound; No toxicity. It counts as organism-based. As to conditions: in vivo, po.
A short description of data set [20]: dose eliciting minimal neurological toxicity in 50% of animals. It counts as organism-based. Conditions: rat, in vivo.
In data set [21] the test system is Rattus norvegicus. In words: Anticonvulsant activity was measured in rats through seizures induced by maximal electroshock (MES) tests by oral administration of drug after 15 minutes. It counts as functional. The gist of the method: as §2

The structures appear in SMILES notation. Several values for one entry are separate records, joined by “and”; a condition that tells them apart may be missing. Identical values can stand only once. Activity calls are given as the source filed them. The rule behind the calls is not given here.

Broadly, the ED50 is the dose that gives a 50% effect, or the effect in half of the subjects. What is called TD50 is the dose at which the toxic effect under study appears in half of the subjects. The low end stands for greater toxicity, the high end for lower toxicity. Consider `Nc1ccc(N2C(=O)c3ccccc3C2=O)c(Cl)c1`, for which the result with Mus musculus [1], in the data set with Mus musculus [4] and in the data set with Mus musculus [6] was inactive. Moreover, the result in the data set on Mus musculus [2], in the data set with Mus musculus [3] and in the data set with Mus musculus [5] was Active. The Response in the data set listed under Mus musculus [7] is 49%; in the data set filed under Mus musculus [8], 62%; in the data set filed under Mus musculus [9], 174% and 99%; in the data set filed under Mus musculus [10], 118%; in the data set listed under Mus musculus [11], 142%; in the data set filed under Mus musculus [12], 74%. Also, the Activity in animals in the data set on Rattus norvegicus [13] is recorded as 100%; in the data set with Rattus norvegicus [14], 100%; with Rattus norvegicus [15], 100%; in the data set with Rattus norvegicus [16], 100%; in the data set with Rattus norvegicus [21], 75%. Further, the results for the ED50 with Rattus norvegicus [17] and in the data set on Rattus norvegicus [18] were 5.7 mg/kg and more than 250 mg/kg, respectively. Also, the Toxicity result in the data set on Rattus norvegicus [19] is “No toxicity”. For the same compound, the TD50 in data set [20] was more than 500 mg/kg.

The values are drawn from ChEMBL document CHEMBL1132994, “Synthesis and anticonvulsant and neurotoxic properties of substituted N-phenyl derivatives of the phthalimide pharmacophore” (J Med Chem, 2000).
